# From ChEMBL document CHEMBL1134972, “Discovery of a potent and selective COX-2 inhibitor in the alkoxy lactone series with optimized metabolic profile” (Bioorg Med Chem Lett, 2002)
# Experiments:
# [1] = species: Rattus norvegicus; test: Antiinflammatory activity by using Rat hyperalgesia assay; assay type: functional
# Outline: (§1)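 Rat in vivo models (paw edema, pyresis, hyperalgesia, adjuvant arthritis), with activity expressed as ED50 in mg/kg.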
# [2] = system: Rattus norvegicus; test: Antiinflammatory activity by using Rat paw edema assay; assay type: functional; outline: as §1
# [3] = species: Rattus norvegicus; test: Antiinflammatory activity by using Rat pyresis assay; assay type: functional; outline: as §1
# [4] = species: Rattus norvegicus; test: Antiinflammatory activity by using Rat adjuvant arthritis assay; assay type: functional; outline: as §1
# [5] = Cmax in rat; assay type: ADME, organism-based; details: in vivo
# Outline: (§2)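 Rat pharmacokinetics at a 10 mg/kg dose, reporting half-life, Cmax (μM) and bioavailability (%).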
# [6] = Half-life in rat; assay type: ADME, organism-based; details: in vivo; outline: as §2
# [7] = biological target: Prostaglandin G/H synthase 1 (Homo sapiens, UniProt P23219); test: In vitro inhibitory potency against Prostaglandin G/H synthase 1 in human whole blood assay; assay type: tissue-based
# Prostaglandin G/H synthase 1, sequence (P23219 whole entry): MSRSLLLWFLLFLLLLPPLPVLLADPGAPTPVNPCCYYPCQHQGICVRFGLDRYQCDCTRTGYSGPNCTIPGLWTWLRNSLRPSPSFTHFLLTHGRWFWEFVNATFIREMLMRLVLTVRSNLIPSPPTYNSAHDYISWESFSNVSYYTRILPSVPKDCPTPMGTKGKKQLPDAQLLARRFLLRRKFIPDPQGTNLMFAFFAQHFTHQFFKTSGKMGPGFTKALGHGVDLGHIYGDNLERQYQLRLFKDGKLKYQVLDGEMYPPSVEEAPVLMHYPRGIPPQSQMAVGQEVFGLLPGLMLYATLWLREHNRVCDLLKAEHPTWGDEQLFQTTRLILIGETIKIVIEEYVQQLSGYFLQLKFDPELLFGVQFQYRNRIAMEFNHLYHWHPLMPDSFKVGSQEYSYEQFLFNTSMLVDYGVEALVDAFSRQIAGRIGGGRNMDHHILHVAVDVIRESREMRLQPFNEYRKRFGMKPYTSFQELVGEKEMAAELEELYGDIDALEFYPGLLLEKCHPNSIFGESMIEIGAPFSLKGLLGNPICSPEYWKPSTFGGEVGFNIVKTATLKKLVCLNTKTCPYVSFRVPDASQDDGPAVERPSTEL
# [8] = Bioavailability in rat; assay type: ADME, organism-based; details: in vivo; outline: as §2
# [9] = biological target: T1, Prostaglandin G/H synthase 2 (Homo sapiens, UniProt P35354); test: In vitro inhibitory potency against Prostaglandin G/H synthase 2 in human whole blood assay; assay type: tissue-based
# T1 sequence (P35354 whole entry): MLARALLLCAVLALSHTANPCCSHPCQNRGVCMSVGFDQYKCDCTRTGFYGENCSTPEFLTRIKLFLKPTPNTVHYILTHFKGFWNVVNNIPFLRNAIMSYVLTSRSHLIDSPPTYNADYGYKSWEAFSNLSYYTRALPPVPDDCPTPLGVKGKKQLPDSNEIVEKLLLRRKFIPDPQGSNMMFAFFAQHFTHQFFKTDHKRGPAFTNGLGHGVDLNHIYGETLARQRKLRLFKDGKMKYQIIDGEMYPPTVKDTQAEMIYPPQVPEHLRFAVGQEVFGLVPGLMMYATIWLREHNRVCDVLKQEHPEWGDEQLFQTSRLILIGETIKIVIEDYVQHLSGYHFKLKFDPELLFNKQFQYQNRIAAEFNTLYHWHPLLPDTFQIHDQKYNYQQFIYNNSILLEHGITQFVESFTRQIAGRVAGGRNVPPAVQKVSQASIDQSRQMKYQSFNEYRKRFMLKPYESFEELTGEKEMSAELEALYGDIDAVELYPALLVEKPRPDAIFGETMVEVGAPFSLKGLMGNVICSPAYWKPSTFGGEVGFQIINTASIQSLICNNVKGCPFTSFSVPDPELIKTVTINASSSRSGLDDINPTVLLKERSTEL
half-life [6] [h],IC50 ([7]; read-out: IC50) [nM],bioavailability [8] [%],IC50 [9] [nM],IC50 [7],SMILES,ED50 [1] [mg/kg],ED50 [2] [mg/kg],ED50 [3] [mg/kg],ED50 [4] [mg/kg],Cmax [5] [µM]
–,–,–,–,–,CS(=O)(=O)c1ccc(C2=C(c3ccccc3)C(=O)OC2)cc1 [ROFECOXIB],1,1.5,0.2,0.8,–
–,–,–,–,–,COc1ccc2c(c1)c(CC(=O)O)c(C)n2C(=O)c1ccc(Cl)cc1 [INDOMETHACIN],1.4,2,1,0.2,–
2,> 86000,100,400,–,CC[C@]1(C)OC(=O)C(OC(C)C)=C1c1ccc(S(C)(=O)=O)cc1,0.7,1.2,0.7,3.3,1.7
< 2,> 100000,–,500,–,"CC[C@@]1(C)OC(=O)C(OC(C)C)=C1c1ccc(S(C)(=O)=O)cc1 (single isomer, unassigned)",–,4.5,4.9,–,–
–,–,–,–,Not Active,CC(C)OC1=C(c2ccc(S(C)(=O)=O)cc2)C(C)(CC(F)(F)F)OC1=O (stereo not given),–,–,–,–,–

SMILES,half-life [6] [h],IC50 ([7]; read-out: IC50) [nM],bioavailability [8] [%],IC50 [9] [nM],IC50 [7],ED50 [1] [mg/kg],ED50 [2] [mg/kg],ED50 [3] [mg/kg],ED50 [4] [mg/kg],Cmax [5] [µM]
CC(C)OC1=C(c2ccc(S(C)(=O)=O)cc2)C(C)(C)OC1=O,7.1,> 100000,–,–,–,0.8,0.8,0.3,0.3,15
